NS3 helicase inh: inhibitors of Hepatitis C virus NS3 helicase; NS3 helicase DNA unwinding, Cy5 molecular beacon fluorescence; inhibition, % at 10.9 µM; hit rate 0.56% among 290,000;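 active means inhibition above the mean of all tested compounds plus 3 SD, set per campaign, cut at about 35% in these data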;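 further: 0% = DMSO wells and 100% = thioflavine S control wells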
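Assay system: hepatitis C virus NS3 helicase domain fragment enzyme. Also added: annealed dual-labelled DNA beacon duplex, ATP-started. Timing: 1 h reaction at 25 °C, ATP-initiated. Technique: Cy5 fluorescence at 0 and 60 min, beacon hairpin quenching. Evaluation: % inhibition of unwinding. Replication: one well per compound.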
FID counter: displaces DNA intercalator in HCV helicase counter-screen; hit rate 0.17% among 290,000; DNA fluorescent intercalator displacement, fluorescence; inhibition, % at 7.9 µM; in the data active means inhibition above about 37%;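 further: 0% = vehicle and 100% = reference compound; higher means more ethidium bromide displaced from hairpin DNA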
GRK2 inh: human GRK2 inhibition via aptamer displacement | P25098 | bead flow cytometry, FAM-aptamer displacement from GRK2 | inhibition of aptamer binding, % at 10 µM | hit rate 0.59% among 330,000 | AID 488847;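 active means inhibition of aptamer binding above 40%, roughly 3 SD of noise, on plates passing a quality check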;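 further: median bead fluorescence of bound FAM aptamer so fluorescent compounds give negative values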
GPR7 antag: blocks human GPR7 receptor signaling | GPR7-expressing cells, fluorescence antagonist assay | P48145 | AID 1861 | hit rate 1.1% among 290,000 | inhibition, % at 4.4 µM; in the data active means inhibition above about 16%, passing the limit was not always enough;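 further: cells stimulated with the agonist NPW; 0% = agonist with vehicle and 100% = vehicle without agonist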
core dimer inh: HCV core protein dimerization inhibition; TR-FRET GST/Flag-core106 dimerization, 1536-well; inhibition, % at 5 µM; hit rate 0.33% among 300,000;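 active means inhibition above the mean of all tested compounds plus 3 SD, set per screening campaign, cut at about 45% in these data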
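Assay system: GST-tagged and Flag-tagged HCV core protein residues 1-106 / Times: compound-protein-antibody incubation 4 h at 22.5 °C / Signal: time-resolved FRET, ex 340 nm, em 617 and 671 nm / Evaluation: % inhibition based on acceptor/donor emission ratio / Benchmarks: wells lacking GST-core106 and wells with excess unlabelled core106 / Repeats: singlicate, one well per compound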
DAGLB inh: diacylglycerol lipase beta (human) inhibition; HEK293T DAGLB membrane lysate, EnzChek fluorogenic substrate; inhibition, % at 5.17 µM; hit rate 0.059% among 340,000; in the data active means inhibition above about 34%;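 further: 0% = enzyme with vehicle and 100% = wells lacking enzyme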
Target sequence (Q8NCG7 whole entry, looked up): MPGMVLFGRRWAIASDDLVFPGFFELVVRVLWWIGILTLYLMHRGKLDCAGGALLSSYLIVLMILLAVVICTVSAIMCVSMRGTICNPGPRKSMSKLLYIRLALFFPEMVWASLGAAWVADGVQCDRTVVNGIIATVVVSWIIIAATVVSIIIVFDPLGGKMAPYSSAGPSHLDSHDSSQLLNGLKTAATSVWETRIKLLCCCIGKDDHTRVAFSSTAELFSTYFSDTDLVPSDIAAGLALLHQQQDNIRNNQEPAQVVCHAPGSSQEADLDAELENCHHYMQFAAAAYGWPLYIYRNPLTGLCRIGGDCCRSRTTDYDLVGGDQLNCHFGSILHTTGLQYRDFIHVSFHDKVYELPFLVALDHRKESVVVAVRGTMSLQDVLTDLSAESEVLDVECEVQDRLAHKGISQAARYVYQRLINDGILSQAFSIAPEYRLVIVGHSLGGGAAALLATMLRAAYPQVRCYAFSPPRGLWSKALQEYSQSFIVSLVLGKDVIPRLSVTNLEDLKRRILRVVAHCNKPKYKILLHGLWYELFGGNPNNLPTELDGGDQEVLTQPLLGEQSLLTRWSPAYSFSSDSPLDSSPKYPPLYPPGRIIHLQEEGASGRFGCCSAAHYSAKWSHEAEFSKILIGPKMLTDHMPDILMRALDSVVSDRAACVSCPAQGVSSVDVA
GRK2 CP1: confirmation of human GRK2 inhibitors displacing RNA aptamer; shares compounds with GRK2 inh; bead-bound GRK2, FAM-aptamer displacement, flow cytometry; aptamer displacement, % at 10 µM; hit rate 4% among 2,000;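 active means aptamer displacement above 40%, near three times the noise of non-fluorescent compounds, on plates passing quality checks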;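 further: negative values mostly reflect intrinsic compound fluorescence rather than true enhancement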
FAM quench CP1: counter-screen for GRK2 aptamer inhibitors: fluorescent aptamer quenchers | shares compounds with GRK2 inh | Carboxyfluorescein RNA aptamer on beads, flow cytometry quenching; stronger effect = lower value | fluorescence response (% of DMSO), % at 10 µM | 2,000 tested, under 10 active | AID 504580;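 active means compounds that quench the bead-bound fluorescent RNA probe, cutting fluorescence to under half of the solvent control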;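 further: counterscreen run without GRK2 so only probe quenching by compound is measured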
GRK2 confirm 2: confirmation of human GRK2 inhibitors binding RNA aptamer site. shares compounds with GRK2 inh. bead-bound GRK2, FAM-aptamer displacement, flow cytometry. inhibition of aptamer binding, % at 10 µM. 360 tested, under 10 active. AID 504782;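 active means inhibition of aptamer binding above 40%, about triple the noise seen with nonglowing compounds, on plates passing quality control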;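 further: negative values mostly come from compounds that fluoresce themselves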
FAM quench CP2: quenches fluorescent RNA aptamer, GRK2 hit artifact | shares compounds with GRK2 inh | carboxyfluorescein RNA aptamer beads, flow cytometry quenching; stronger effect = lower value | fluorescence response vs DMSO, % at 10 µM | 360 tested, under 10 active | AID 588494;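 active means response vs DMSO under 50%, meaning signal dropped by over half, treated as fluorescence quencher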;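 further: labelled aptamer on streptavidin beads without GRK2 as a quench counter-screen; 100% = bead fluorescence of DMSO wells and lower means quenching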
The depositor's hits bear a star; · = no result given. An excerpt weighted towards active compounds, which were near 2.2% of everything screened.

SMILES	NS3 helicase inh	FID counter	GRK2 inh	GPR7 antag	core dimer inh	DAGLB inh	GRK2 CP1	FAM quench CP1	others
N#C/C(=C(/O)CN1CCOCC1)c1nc(-c2ccccc2)cs1	6	-5	3	0	-1	1	·	·
CCc1ccc(NC(=O)c2ccc(F)c(S(=O)(=O)N(CC)c3ccccc3)c2)cc1	5	-5	6	-18	2	-13	·	·
COc1cccc(OCC(=O)Nc2c3c(nn2-c2ccccc2)CS(=O)(=O)C3)c1	4	-14	1	19	-7	2	·	·
CCN(C(=O)CSc1nnc(SC)s1)c1c(N)n(Cc2ccccc2)c(=O)[nH]c1=O	·	·	4	·	·	3	·	·
O=C(Nc1ccc2c(c1)OCO2)Nc1ccc(Cl)cc1Cl	-3	2	92*	4	-5	0	-5	94
CCOCCCNC(=O)C1(O)c2cc(Br)ccc2NC(=O)N1c1ccc(CC)cc1 (centres undefined)	-9	-19	0	-6	4	0	·	·
COc1ccc(C(C(=O)NC2CCCC2)N(C(=O)c2ccco2)c2ccccc2OC)cc1 (centres undefined)	-17	-40	2	-3	19	-2	·	·
NC(=O)C1CCN(CC(=O)Nc2cccnc2Cl)CC1	-4	-2	42*	-7	1	0	-4	135
Cc1ccc(-c2cnc3ccccc3n2)cc1C	-4	-9	0	-9	-2	-19	2	101
COc1ccc(C(=O)O)cc1N1C(=O)Nc2ccccc2N1O	4	5	78*	1	-2	-1	0	100
O=C(Nc1nc(-c2ccccc2)cs1)c1ccc(S(=O)(=O)N2CCc3ccccc32)cc1	-5	-7	0	2	26	-6	·	·
Cn1c(SCC(=O)NCC2CCCO2)nnc1-c1ccc(Cl)cc1 (centres undefined)	·	·	0	·	·	0	·	·
CCc1ccc(NC(=O)COC(=O)/C=C/c2ccco2)cc1	·	·	70*	·	·	-6	19	97
Cc1n[nH]c(C)c1S(=O)(=O)N1CCCC(C(=O)O)C1 (centres undefined)	·	·	0	·	·	0	·	·
CCOC(=O)CC(=O)CSc1ccc2nnc(-c3ccc(C)cc3)n2n1	26	-29	100*	-7	-1	6	-2	98
CCCCCc1ccnc(CC(=O)c2ccc(OC)cc2)c1	·	·	·	·	·	1	·	·
COc1cnn(-c2ccc(C)cc2)c(=O)c1Cl	19	-1	1	-12	0	1	·	·
CCC1CCCCN1CCCNC(=O)Cn1ncc2c([nH]c3ccc(C)cc32)c1=O (centres undefined)	-17	8	0	-9	7	1	·	·
CCC(=O)c1ccc(OCC(O)CN2CCc3ccccc3C2)cc1 (centres undefined)	-7	-3	54*	-9	6	-8	-1	103
CC(Nc1nc(-c2cccc(Br)c2)cs1)c1nc2cc(Cl)c(N3CCCCC3)cc2n1CCOCCO (centres undefined)	-34	-34	3	-6	5	1	3	100
O=C(NC1CCCCC1)c1c2c(nc3ccccc13)CCC2	9	-12	2	-1	16	0	·	·	GRK2 confirm 2=-1;FAM quench CP2=100
O=C(O)/C=C/C(=O)Nc1ccc(Cc2ccc(NC(=O)/C=C/C(=O)O)cc2)cc1	-14	-3	40	-14	-5	-2	1	94
COc1ccc(NC(=O)[C@@H](NS(=O)(=O)c2cccc(Cl)c2)C(C)C)cc1S(=O)(=O)N1CCOCC1	·	·	4	·	·	1	·	·
Cc1ccc2[nH]c(CNC(=O)C3CCCCC3)cc2c1	25	-7	60*	-4	·	3	6	101
CN(C(=O)COC(=O)c1ccccc1Cc1ccccc1)C1CCS(=O)(=O)C1 (centres undefined)	1	-38	6	-3	12	1	·	·
SMILES	NS3 helicase inh	FID counter	GRK2 inh	GPR7 antag	core dimer inh	DAGLB inh	GRK2 CP1	FAM quench CP1	others
Cc1ccc(NC(=O)Nc2cccc(C)n2)cc1	3	-23	3	-8	-3	0	·	·
Cc1cc(=O)n2[nH]c(-c3ccccc3)cc2n1	0	-2	0	5	-9	-3	·	·
Nc1ccc(N(CCO)CCO)cc1	3	3	4	-9	-15	-2	·	·
Cc1ccc(CNC(=O)CN2CCN(c3ccc(F)cc3)CC2)cc1	5	-27	43*	1	0	1	2	97
CCCCNC(=O)CNC(=O)c1nn(-c2ccc(OC)cc2)c(=O)c2ccccc12	3	-23	26	-19	10	-1	2	94
Cc1ccc2cccc(N=Cc3c(C)[nH]n(-c4ccccc4)c3=O)c2n1	-5	0	0	0	-7	-2	-7	98
O=C(Nc1cccc(S(=O)(=O)NC2=NCCC2)c1)C1CC(=O)N(c2ccc3c(c2)OCCO3)C1 (centres undefined)	6	-19	1	-8	-3	0	2	97
CCN(CC)C(=O)Cc1cc(C(=O)O)c2ccccc2n1	0	-1	29	-3	-12	-1	-8	104
CCN(CC)CCNC(=O)CNC(=O)c1nn(-c2ccc(OC)c(OC)c2)c(=O)c2ccccc12	13	4	0	-9	-12	0	1	99
CC(=O)c1c(C)[nH]c(C(=O)NNC(=O)c2ccc(Br)cc2)c1C	·	·	0	·	·	0	·	·
CCOC(=O)C1=C(C)NC(C)=C(C(=O)OCC)C1C(=O)OCC(=O)Nc1ccc(NC(C)=O)cc1	·	·	·	·	·	0	·	·
CCCCN(C)CCNC(=O)c1cn(C)c(=O)c2c1c1ccccc1n2C	7	2	0	19	0	-1	·	·
CCCN1CCN(C(=O)C(NC(=O)c2ccco2)C(C)C)CC1 (centres undefined)	6	-6	0	-13	5	-3	·	·
CCc1nnc(NC(=O)CSc2nnc(-c3ccc(O)cc3)n2C)s1	1	-9	37	-9	3	-1	-5	102
COC(=O)c1ccccc1Nc1ccccc1	-2	-1	54*	-10	-2	-6	-3	97
CN1CCN(CCCOc2ccc(-c3ccccc3)cc2)CC1	-56	21	0	21	-2	1	·	·

Screening results (PubChem)
